# LANA-H2A inh: blocks KSHV LANA binding to histone H2A/H2B | 320,000 compounds, 0.6% hits | inhibition, % (no concentration beside the values) | Q9QR71 | cell-free LANA-H2A/H2B peptide, fluorescence polarization; in the data active = inhibition mostly above about 10%, no sharp cut-off; inactive = mostly below about 6.7%
# Target sequence (Q9QR71 whole entry, looked up): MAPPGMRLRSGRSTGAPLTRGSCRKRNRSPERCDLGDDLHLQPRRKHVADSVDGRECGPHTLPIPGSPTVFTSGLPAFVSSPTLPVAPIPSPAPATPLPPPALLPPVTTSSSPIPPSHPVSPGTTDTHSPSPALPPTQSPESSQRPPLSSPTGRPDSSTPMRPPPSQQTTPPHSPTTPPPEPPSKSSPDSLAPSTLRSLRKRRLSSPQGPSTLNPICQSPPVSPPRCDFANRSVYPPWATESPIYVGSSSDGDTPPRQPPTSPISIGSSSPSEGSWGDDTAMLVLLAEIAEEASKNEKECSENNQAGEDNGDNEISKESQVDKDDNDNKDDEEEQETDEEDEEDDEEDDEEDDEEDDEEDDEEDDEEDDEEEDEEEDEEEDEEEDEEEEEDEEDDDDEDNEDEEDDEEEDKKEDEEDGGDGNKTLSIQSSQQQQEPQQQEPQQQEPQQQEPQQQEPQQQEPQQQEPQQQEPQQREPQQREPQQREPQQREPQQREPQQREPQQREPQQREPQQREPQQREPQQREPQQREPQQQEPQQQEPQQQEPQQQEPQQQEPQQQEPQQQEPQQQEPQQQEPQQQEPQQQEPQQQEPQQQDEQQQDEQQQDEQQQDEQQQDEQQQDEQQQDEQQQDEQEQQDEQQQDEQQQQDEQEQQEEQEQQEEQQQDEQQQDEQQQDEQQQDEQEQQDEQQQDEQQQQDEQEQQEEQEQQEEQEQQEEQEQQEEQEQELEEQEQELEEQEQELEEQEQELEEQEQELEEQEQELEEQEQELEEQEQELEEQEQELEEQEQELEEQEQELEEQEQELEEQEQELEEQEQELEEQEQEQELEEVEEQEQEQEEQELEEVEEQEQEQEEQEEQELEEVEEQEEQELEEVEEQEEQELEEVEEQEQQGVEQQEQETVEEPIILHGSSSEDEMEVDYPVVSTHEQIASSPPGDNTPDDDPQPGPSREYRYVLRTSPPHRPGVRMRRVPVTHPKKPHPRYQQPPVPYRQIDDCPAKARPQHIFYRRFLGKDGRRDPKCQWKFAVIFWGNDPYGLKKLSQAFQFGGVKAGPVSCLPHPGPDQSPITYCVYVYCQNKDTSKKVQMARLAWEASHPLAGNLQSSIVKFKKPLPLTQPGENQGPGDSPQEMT
# Keap1 Nrf2 FP: disrupts human Keap1 binding to Nrf2 peptide; Q14145; Keap1 Kelch-Nrf2 peptide fluorescence polarization, 1536-well; inhibition, % at 9.4 µM; 340,000 compounds, 0.15% hits; in the data active = inhibition above about 12%;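 note: human Keap1 Kelch domain with fluorescein labeled Nrf2 9mer peptide probe; higher means more block of Keap1 binding to Nrf2 peptide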
# C-LANA FP: blocks KSHV LANA C-terminal domain binding to DNA; 340,000 compounds, 0.078% hits; AID 504423; MBP-C-LANA/FAM-LBS DNA binding, fluorescence polarization; inhibition, % at 9 µM;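 active = highest replicate inhibition at or above 60% at 9 µM, even if other replicates fall short; inactive = all replicates below 60% inhibition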
# CAL PDZ FP-1: inhibitors of human CAL PDZ peptide binding; Q9HD26; purified CAL PDZ, TMR-peptide fluorescence polarization, 1 h; inhibition, % at 20 µM; 330,000 compounds, 0.02% hits; AID 504414;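 active = highest replicate inhibition of at least 40%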
#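 Material – purified CerCALP PDZ construct · Detection – FP readout, S and P plane fluorescence · Measure – percent inhibition from loss of millipolarization · Controls – unlabelled peptide for full inhibition, DMSO wells as neutral · Probe or stimulus – TMR-labelled reporter peptide T*-PRC34 bound in PDZ groove · Times – 1 h at RT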
# CaV13 FRET inh: Primary screen for inhibitors of IQ motif and Ca2+-dependent inactivation inhibitor domain binding in CACNA1D, Förster resonance energy transfer in living cells, …; HEK cells, CFP/YFP FRET ICDI-IQ, plate reader, 10 min; percent FRET-ratio fall versus neutral wells; inhibition, % at 12.3 µM; 340,000 compounds, 0.098% hits;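 active = mean replicate inhibition of at least 30% and at least 1% of replicates passing that level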
# CAL PDZ FP-2: inhibitors of human CAL PDZ peptide binding; inhibition, % at 24.9 µM; purified CAL PDZ, TMR-peptide fluorescence polarization, 1 h; 300,000 compounds, 0.92% hits;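 active = mean inhibition of at least 30% with at least half of replicates also reaching 30%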
# Numbers stand for hits; n = inactive; x = not tested or not shown; + = active, no number. A selection: hits, their analogues and other compounds. The true share with any hit is near 1.5%.
SMILES,LANA-H2A inh,Keap1 Nrf2 FP,C-LANA FP,CAL PDZ FP-1,CaV13 FRET inh,CAL PDZ FP-2
COCCn1c(SCC(=O)NC(C)c2ccc(F)cc2)nc2ccccc21 (centres undefined),n,n,n,n,n,n
CC1CCC(NC(=O)CCN2C(=O)C3CC=CCC3C2=O)CC1 (centres undefined),n,n,n,n,n,67
CC1CN(S(=O)(=O)c2ccc(CN3C(=O)c4cccnc4C3=O)cc2)c2ccccc2O1 (centres undefined),n,n,n,n,n,n
COc1ccc(CNc2nc3nc(C)c(Cl)c(=O)n3[nH]2)cc1OC,n,n,n,n,n,n
COc1ccccc1CCn1cnc2c3cc(C)ccc3n(C)c2c1=O,24,n,n,n,n,n
O=C(C(=O)N1CCC(CNC(=O)C2COc3ccccc3O2)CC1)c1cccs1 (centres undefined),x,x,x,x,n,x
C=CCOc1ccc(Br)cc1CNC(C)(C)CO,n,n,n,n,n,n
O=C1c2[nH]nc(-c3ccccc3)c2C(c2cccc(C(F)(F)F)c2)N1c1ccccc1 (centres undefined),x,x,x,x,n,x
C=CCOc1ccc(Br)cc1CNCCO,n,n,n,n,n,98
COc1ccccc1-n1cc(-c2ccccc2)[nH]c1=S,n,n,n,n,n,n
CCN(C[C@H]1N[C@@](C)(C(=O)OC)[C@H]2C(=O)N(C)C(=O)[C@@H]12)C(=O)c1ccc(C)cc1,67,n,n,n,n,n
CCCCn1nnc(NC(=O)c2ccc([N+](=O)[O-])cc2Cl)n1,n,n,n,n,n,67
COc1ccc(C2=CC(=O)CC(C)(C)C2=O)cc1,x,x,x,x,n,x
CC(=O)Oc1ccccc1C(=O)Oc1ccccc1C(=O)O,n,n,n,n,n,n
CCCc1c(-c2cccc(Br)c2)ncn1Cc1ccccc1OC,x,x,x,x,n,x
CCOc1ccccc1CN1CCNC(=O)C1CC(=O)NCCc1ccccn1 (centres undefined),99,n,n,n,n,n
O=C1c2ccccc2C(=O)c2c(O)c(O)cc(O)c21,x,n,n,n,n,n
O=C(CCN1C(=O)C2CC=CCC2C1=O)NC1CCCCC1 (centres undefined),n,n,n,n,n,n
Cc1nn(C)c(C(=O)Sc2ccccc2)c1[N+](=O)[O-],n,n,n,n,n,n
COC(=O)c1cc2c(c3c4cc(C)ccc4n(S(=O)(=O)c4ccc(C)cc4)c13)C(=O)N(Cc1ccc(C(F)(F)F)cc1)C2,x,x,x,x,n,x
Cc1ccc(C(=O)OCC(=O)Nc2c(C)nn(-c3ccccc3)c2C)c(O)c1,x,x,x,x,51,x
CCN(CC(=O)NCc1cccs1)C(=O)c1cc(=O)[nH]c2ccccc12,n,n,n,n,n,73.9
COc1ccccc1-n1cc(-c2ccccc2)c2c(=S)nc[nH]c21,n,n,n,n,n,77
O=C(NNc1ccccc1)/C(=C\c1cccnc1)NC(=O)c1ccccc1,n,n,n,n,n,73
CC(=O)O[C@@H]1C=C[C@@H](C#Cc2ccc(C(C)(C)C)cc2)O[C@@H]1COC(=O)Nc1ccccc1,x,x,x,x,n,x
SMILES,LANA-H2A inh,Keap1 Nrf2 FP,C-LANA FP,CAL PDZ FP-1,CaV13 FRET inh,CAL PDZ FP-2
FC(F)(F)c1ccccc1Cc1c(-c2ccco2)nc2ccc(Br)cn12,x,x,x,x,n,x
Cc1ccc(Nc2nc3ccccc3n3cnnc23)cc1C,n,n,n,n,n,n
CCN(CC(=O)NCc1cccs1)C(=O)c1ccccc1Cl,n,n,n,n,n,51.8
Cc1ccc(N(CC(=O)NCc2ccc(F)cc2)C(=O)CCC(=O)Nc2ccccn2)cc1C,26.4,n,n,n,n,n
Cc1cccc(Cn2c(N(C)CCO)nc3c2c(=O)[nH]c(=O)n3C)c1,14.1,n,n,n,n,n
Cc1nn(C)c(C(=O)Nc2ccc(S(=O)(=O)NC34CC5CC(CC(C5)C3)C4)cc2)c1Br,57,n,n,n,x,n
O=c1[nH]cnc2ccc([N+](=O)[O-])cc12,n,n,n,n,n,n
O=S(=O)(Nc1ccc(C(O)(C(F)(F)F)C(F)(F)F)cc1)c1cccc2ccccc12,x,x,x,x,n,x
Oc1cccc2ccc(/C=C/c3ccccc3Br)nc12,n,n,n,n,n,59
CCCC(=O)Nc1ccc2c(c1)C(=O)N(C)C[C@@H](OC)[C@H](C)CN(Cc1ccc(-c3ccccn3)cc1)[C@@H](C)CO2,x,x,x,x,n,x
Cc1ccc(S(=O)(=O)OCC(=O)Nc2ccc(C(=O)O)c(O)c2)cc1,x,n,62.3,n,n,n
CC(=O)Cc1nnn(-c2cc(C)on2)n1,n,x,x,x,x,x
CCCCCCCCN1C(=O)[C@@H](CC(=O)NCCCOC)C[C@@]2(C(=O)OC)C1=C[C@H](C(C)(C)C)O[C@@H]2C,x,x,x,x,n,x
Brc1ccc2nc(-c3ccc(CN4CCC5(CC4)CNc4ccccc45)cc3)c(-c3ccccc3)nc2c1,x,x,x,x,n,x
COc1cc([N+](=O)[O-])ccc1NC(=O)NCCCN1CCCC1=O,n,n,n,n,x,n
CCCN(CC(=O)Nc1ccccc1C)C(=O)COc1c(C)cccc1C,n,n,n,n,n,45
CS(=O)(=O)c1ccc(Cl)c(NC(=O)COC(=O)c2ccc(F)cc2Cl)c1,n,n,71,n,n,n
OCC1COC(c2ccccc2)=N1 (centres undefined),x,x,x,x,n,x
COc1ccc(CCNC(=O)C(=O)NCC2CCCO2)cc1 (centres undefined),n,n,n,x,x,n
O=C(Nc1ccc(Cl)cc1)c1ccc(OCC2CCCO2)cc1 (centres undefined),n,n,n,n,n,34
Cc1c(C(=O)N(Cc2ccccc2)C(C)C)oc2ccc(S(=O)(=O)N3CCOCC3)cc12,n,n,n,n,n,n
COc1ccc(OC)c(NC(=O)[C@H]2CC=CC[C@H]2C(=O)O)c1,n,n,n,n,n,x
NS(=O)(=O)c1ccc(CCNC(=O)CNC(=O)c2ccc(Br)o2)cc1,23.4,n,n,n,x,x
COc1cccc(NC(=O)CCS(=O)(=O)c2cccs2)c1,n,n,n,n,n,72.0
Cc1ccc(NC(=O)CC2OC(=O)c3ccccc32)cc1S(=O)(=O)N1CCCCCC1 (centres undefined),11,n,n,n,n,x

# Source: PubChem BioAssay
